NR2E3 ag-1 = NR2E3 (human) agonism; Q9Y5X4; GST-NR2E3/biotin-RetCOR TR-FRET, 1536-well; inhibition of corepressor binding, % at 4.78 µM; 320,000 tested, 0.12% active; AID 2300;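 active means percent inhibition above the cutoff of mean plus 3 SD of all tested compounds, set per screening campaign, cut at about 20% in these data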;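 further: 0% = DMSO wells and 100% = biotin wells as full block of FRET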
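Material: NR2E3–RetCOR corepressor complex / Incubation: Compound–protein incubation for 5 h at 4 °C / Dosing: compound at 4.8 µM, single dose / Detection: time-resolved FRET / Benchmarks: high control biotin, low control 0.6% DMSO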
NR2E3 ag-2 = agonists of human NR2E3 nuclear receptor; Q9Y5X4; CHO-S Gal4-NCOR/VP16-NR2E3 two-hybrid, luciferase; inhibition of corepressor binding, % at 3.98 µM; 360,000 tested, 0.35% active;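 active means inhibition above the mean of all tested compounds plus 3 SD, cut at about 70% in these data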;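 further: 0% = DMSO with NR2E3 transfected cells and 100% = cells lacking NR2E3 construct; higher means lower luciferase signal from less NR2E3 corepressor binding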
PG9 Ab binder = binds the HIV-1 gp120 antibody PG9. TR-FRET gp120-PG9 antibody binding. inhibition, % at 6.7 µM. 360,000 tested, 0.43% active. AID 624416; in the data active means inhibition above about 8.5%
Rev-erbA mod = modulators of human Rev-erb alpha DNA binding | AID 1259318 | P20393 | Rev-erbα–FITC-DNA binding, fluorescence polarization, 90 min | activity, % at 10 µM | 370,000 tested, 0.79% active;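 active means activity above about 14%, limit read from the data; passing the limit was not always enough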;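 further: 0% = DMSO wells with 35 nM protein and 100% = DMSO wells with 750 nM protein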
Target sequence (P20393 whole entry, looked up): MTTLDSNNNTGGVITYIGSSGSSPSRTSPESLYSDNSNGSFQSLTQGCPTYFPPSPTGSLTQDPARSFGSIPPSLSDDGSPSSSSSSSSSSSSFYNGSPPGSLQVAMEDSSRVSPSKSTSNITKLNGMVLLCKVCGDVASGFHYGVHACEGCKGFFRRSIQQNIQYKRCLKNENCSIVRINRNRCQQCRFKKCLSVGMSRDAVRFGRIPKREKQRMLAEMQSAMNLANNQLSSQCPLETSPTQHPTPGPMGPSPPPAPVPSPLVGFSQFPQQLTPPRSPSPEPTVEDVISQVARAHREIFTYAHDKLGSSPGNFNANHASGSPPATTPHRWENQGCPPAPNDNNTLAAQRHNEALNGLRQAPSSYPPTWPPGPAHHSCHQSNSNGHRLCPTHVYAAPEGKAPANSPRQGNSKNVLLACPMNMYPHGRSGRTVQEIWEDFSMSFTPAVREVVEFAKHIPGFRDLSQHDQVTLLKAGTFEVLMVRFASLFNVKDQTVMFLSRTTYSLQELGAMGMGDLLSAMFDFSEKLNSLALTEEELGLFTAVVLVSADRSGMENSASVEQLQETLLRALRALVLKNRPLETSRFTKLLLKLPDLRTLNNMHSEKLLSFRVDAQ
NR2E3 ag confirm = confirmation of human NR2E3 agonists | shares compounds with NR2E3 ag-2 | AID 624378 | CHO-S mammalian two-hybrid NR2E3-NCOR, luciferase luminescence | 2,300 tested, 51% active | inhibition, % at 3.98 µM;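 active means average inhibition above a cutoff equal to the mean inhibition of all tested compounds plus one SD, cut at about 70% in these data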;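 further: 0% = DMSO in NR2E3 cells and 100% = DMSO in cells lacking NR2E3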
VP16 counter = reduces GAL4-VP16 reporter signal in NR2E3 counterscreen | shares compounds with NR2E3 ag-2 | inhibition, % at 3.98 µM | CHO-S GAL4-VP16 luciferase reporter, luminescence | 2,300 tested, 29% active;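 active means mean inhibition above a cutoff equal to the average over all tested compounds plus one standard deviation, cut at about 70% in these data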;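 further: luciferase from a UAS reporter driven by GAL4-VP16 transactivation; 0% = DMSO with VP16-transfected cells and 100% = DMSO with cells lacking VP16; higher means less reporter light so more repression of VP16 activity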
An asterisk follows results filed as active; . = not tested or not shown. Shown are actives, neighbours in structure and some others; about 1.4% of the full set was active somewhere.

SMILES | NR2E3 ag-1 | NR2E3 ag-2 | PG9 Ab binder | Rev-erbA mod | NR2E3 ag confirm | VP16 counter
CN(c1ccccc1)c1ccc(/C=C(/CCC(=O)O)c2nc3ccccc3s2)cc1[N+](=O)[O-] | . | 67.4 | 0.7 | -4.5 | 26.2 | 43.8
COC(=O)[C@@]12CCCCC3=C1N(CCC3)C(=O)[C@H]2CC(=O)N1CCCCC1 | . | . | . | -0.6 | . | .
CSc1nc(SCC(=O)O)c2sc3nc(-c4ccccc4)c4c(c3c2n1)CCC4 | . | 20.0 | 1.4 | -10.7 | . | .
COC(=O)[C@]12C[C@H](CC(=O)NCCc3ccccc3OC)C(=O)N(Cc3ccc(Cl)cc3Cl)C1=C[C@H](C(C)(C)C)O[C@@H]2C | . | . | . | -0.6 | . | .
O=C(CCCN1C(=O)/C(=C/c2ccccc2Cl)SC1=S)NNC(=O)c1ccncc1 | 4.2 | 56.0 | -0.3 | 2.7 | -44.8 | 54.1
Cn1c(SCC(=O)Nc2ccccc2-c2ccccc2)nnc1-c1cnccn1 | . | . | . | 0.8 | . | .
CC1=NN(C(N)=S)C(=O)C1N=Nc1c(C)cc(C)cc1C (stereo unspecified) | -0.8 | 72.7* | -0.7 | -5.0 | -21.1 | -60.7
COc1ccc(OC)c(Nc2nc(-c3c(C)nc4ncccn34)cs2)c1 | 0.7 | 49.2 | -4.4 | 6.0 | -32.6 | 18.8
CC(=O)c1ccc(N2CCN(S(=O)(=O)c3ccc4c(c3)CC(C)N4C(C)=O)CC2)cc1 (stereo unspecified) | -0.7 | 70.3* | -2.5 | -5.4 | 91.7* | 73.4*
CC(=O)CC[C@H]1CC[C@]2(CCCN(C(=O)C(C)(C)C)C2)O1 | . | . | . | 6.6 | . | .
O=c1cc(N2CCN(c3ccccc3)CC2)[nH]c(=O)n1C1CCCCC1 | 0.4 | 54.2 | 1.1 | -4.9 | 92.1* | 18.6
O=C(CSc1nnnn1C1CC2CCC1C2)Nc1ccnc2ccccc12 (stereo unspecified) | 1.3 | 97.9* | -2.6 | 1.6 | 94.0* | 92.9*
CCN(CC)c1ccc(C(=C2C=CC(=[N+](CC)CC)C=C2)c2ccccc2)cc1 | . | 101.1* | -23.4 | -6.7 | 99.2* | 98.4*
Cc1cc(C)cc(C(=O)OCCCN(C)C2CN(Cc3cn(Cc4ccccc4F)nn3)S(=O)(=O)C2)c1 (stereo unspecified) | . | . | . | -0.8 | . | .
COc1ccc(NC(=O)Cn2cc(C(C)=O)c3ccccc32)cc1 | -1.2 | 49.2 | -1.4 | 7.9 | 57.4 | 55.6
Cc1ccc(C2=NS(=O)(=O)N(C)C(C(=O)Nc3ccc4c(c3)OCO4)=C2)cc1 | 3.5 | 48.8 | -1.6 | 4.3 | 33.4 | 41.7
Cc1ccnc(NC(=S)N2CCN(c3cccc(C(F)(F)F)c3)CC2)c1 | -58.7 | 84.0* | -0.4 | 3.3 | 91.3* | 33.2
C=C(C)CN1C(=O)C(C)SC1=NN=C1SCC(=O)N1C (stereo unspecified) | . | 14.6 | -0.7 | -9.9 | . | .
COc1ccc(O)c(/C=N/Nc2nc(Nc3ccccc3)nc(-n3nc(C)cc3C)n2)c1 | 2.2 | 96.4* | 2.8 | 3.8 | 11.2 | -78.1
Cc1ccc(CN2CCCCC(NC(=O)c3ccc(C)cc3)C2=O)cc1 (stereo unspecified) | . | . | . | -7.1 | . | .
Cc1c(C(=O)N2CCCCC2)oc2ccc(S(=O)(=O)N3CC(C)CC(C)C3)cc12 (stereo unspecified) | -5.5 | 76.5* | . | . | 72.9* | 62.9
Cc1cc(=O)n2nc(N3CCCC(C(=O)NCc4ccc(F)cc4)C3)sc2n1 (stereo unspecified) | -3.0 | -29.7 | -0.8 | 0.1 | . | .
CC(C)(C)c1ccc(C(=O)Nc2ccc(CC(=O)O)cc2)o1 | 0.3 | 50.7 | -2.0 | -3.0 | 41.5 | 55.8
COC(=O)[C@]12C[C@H](CC(=O)NCc3ccc(C)o3)C(=O)N(Cc3ccc(Cl)cc3Cl)C1=C[C@H](COCc1ccccc1)O[C@@H]2C | . | . | . | 1.5 | . | .
CC(=O)N1c2ccc(S(=O)(=O)N3CCC(C(=O)Nc4cccc(C(F)(F)F)c4)CC3)cc2CC1C (stereo unspecified) | -1.3 | 58.5 | 1.7 | 3.2 | 61.3 | 43.9
C=CCC12C=C(OC)C(=O)C(C1=O)C(c1ccc(OC)cc1)C2C (stereo unspecified) | . | . | . | -8.9 | . | .
O=C(OCCN1CCN(C2CN(Cc3cn(Cc4cccc(F)c4)nn3)S(=O)(=O)C2)CC1)c1cc2ccccc2o1 (stereo unspecified) | . | . | . | 8.9 | . | .
CCOC(=O)CC1CCCCN1C(=O)c1cc(COc2cccc3cnccc23)on1 (stereo unspecified) | -1.8 | 100.9* | -2.7 | -3.1 | 91.5* | 88.5*
CCN(Cc1cn(Cc2ccccc2)nn1)S(=O)(=O)c1ccccc1Br | . | . | . | -2.1 | . | .

Bioassay records deposited in PubChem by several laboratories.
